Test results: PMC9677924 (International Journal of Nanomedicine, 2022)
Values after ≈ are worked out from the molar mass of the structure shown.

Key:
[1] = In vivo pharmacokinetic studies; design: species or system Sprague-Dawley rats
[2] = In vivo biodistribution studies in MCF-7/HER2 tumor-bearing mice; design: species or system nude mice; settings: 8 h after administration; liver and kidneys
MCF-7/HER2 cells = assay: In vitro cytotoxicity, MTT assay; assay type: cell-based; settings: Homo sapiens, MCF7, 48 h, read-out: IC50 (ng/mL) Free Drug
In short: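 MCF-7/HER2 cells grown in DMEM/F12 with 10% FBS and 1% penicillin/streptomycin/amphotericin B at 37 °C, 5% CO2. Seeded at 1×10^4 cells/well for 24 h, then exposed to test compounds (free or nanocarrier forms) at 1~500 ng/mL. Methods give a 48 h exposure; the figure legend gives 72 h. Then 0.5 mg/mL MTT for 3 h, formazan dissolved in DMSO, absorbance read at 550 nm.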

Biosafety examination = assay type: in vivo, nude mice; settings: after the Q3D×4 regimen
In short: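 Organs and tumors came from the MCF-7/HER2 xenograft nude-mouse study (IV dosing every 3 days ×4). Tail morphology was examined on day 24. On day 28 after administration, tissues were fixed in 4% paraformaldehyde. Heart, liver, spleen, lungs and kidneys were H&E-stained and scored for inflammatory cell infiltration.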

MCF-7/HER2 tumors = assay: In vivo tumor inhibition studies; design: species or system nude mice; settings: day 24, compared with the PBS group; IV Q3D×4
In short: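 Female nude mice (7 weeks) injected s.c. in the right thigh with 1×10^6 MCF-7/HER2 cells, plus 20 μg estradiol valerate in sesame oil s.c. in the neck. At ~100 mm3, mice were randomized to 10 groups (n=4, saline control). They received IV tail-vein doses equivalent to 5 mg/kg taxane and/or 2.5 mg/kg PI3K inhibitor every 3 days ×4. Volume (L×W²/2) and body weight were recorded every 3 days. Tumors were excised and weighed on day 24.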

[3] = cited from earlier work
[4] = cited from earlier work; remark: listed apart in the source
[5] = In vitro release of docetaxel and pictilisib; assay type: physicochemical; settings: after 12 h
[6] = female, Sprague-Dawley, rat, plasma, iv, 5 mg/kg
[7] = female, Sprague-Dawley, rat, plasma, iv, 2.5 mg/kg

Compound | AUC(0-inf) [1, 6] [ng·h/mL] | AUC(0-t) [1, 6] [ng·h/mL] | Vd [1, 6] [L/kg] | clearance [1, 6] [mL/min/kg] | half-life [1, 6] [h] | Relative bioavailability (%) of DTX ([1]; relative to Free DTX, IV 5 mg/kg BW DTX, rats) [%] | accumulation of DTX in major organs [2] | IC50 (MCF-7/HER2 cells) [ng/mL] | liver, H&E staining (inflammatory cell infiltration) (Biosafety examination) | tumor weights / tumor inhibition (MCF-7/HER2 tumors) | AUC(0-inf) [1, 7] [ng·h/mL] | AUC(0-t) [1, 7] [ng·h/mL] | Vd [1, 7] [L/kg] | half-life [1, 7] [h] | C0 (μg/mL) of PIC ([1]; pictilisib in plasma, IV 2.5 mg/kg BW PIC, rats, n=3, listed as Free PIC, 2.5 mg/kg) [µg/mL] | log P [3] | pKa [4] | precipitation in the dialysis bag [5]
CC(=O)O[C@@]12CO[C@@H]1C[C@H](O)[C@@]1(C)C(=O)[C@H](O)C3=C(C)[C@@H](OC(=O)[C@H](O)[C@@H](NC(=O)OC(C)(C)C)c4ccccc4)C[C@@](O)([C@@H](OC(=O)c4ccccc4)[C@H]21)C3(C)C [DTX, docetaxel] | 524 ± 37 | 487 ± 37 | 73.4 ± 5.22 | 160 | 5.32 ± 0.24 | 100 | higher accumulation in the liver and kidneys | 12.5 ± 2.69 (≈ 0.0155 µM) | slight liver damage | – | – | – | – | – | – | – | – | –
CS(=O)(=O)N1CCN(Cc2cc3nc(-c4cccc5[nH]ncc45)nc(N4CCOCC4)c3s2)CC1 [PIC, pictilisib] | – | – | – | – | – | – | – | 86.8 ± 17.6 (≈ 0.169 µM) | – | little antitumor efficacy | 536 ± 44 | 530 ± 46 | 19.7 ± 6.27 | 2.92 ± 0.97 | 0.691 ± 0.115 | 1.96 | 13.19 | precipitation in the free PIC group was observed
